Test results reported in ChEMBL document CHEMBL1126036, “Quinolone antibacterial agents. Synthesis and structure-activity relationships of a series of amino acid prodrugs of racemic and chiral 7-(3-amino-1-pyrrolidinyl)quinolones. Highly soluble quinolone prodrugs with in vivo pseudomonas activity” (J Med Chem, 1992).
In brackets after ≈: the same amount, converted by molar mass.

Tests used:
Escherichia coli [1] = assay: In vivo potency against acute systemic infection in mouse caused by Escherichia coli vogel on subcutaneous injection.; type: functional; conditions: sc, read-out: PD50
Method in brief: (§1)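 Acute systemic mouse infection. A single subcutaneous dose was injected at the time of challenge. Potency is reported as the median protective dose (PD50, mg/kg), determined by earlier published methods.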

Staphylococcus aureus [2] = assay: In vitro antibacterial activity against gram positive Staphylococcus aureus UC76.; type: functional
[3] = molecular target: DNA gyrase (Escherichia coli) (UniProt P0AES6+P0AES4); assay: In vitro concentration inhibiting DNA gyrase induced cleavage in Escherichia coli H560.; type: functional
Method in brief: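 DNA gyrase test run as described in earlier work. The value is the drug concentration (µg/mL) needed to cause DNA cleavage.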

Providencia rettgeri = assay: In vitro antibacterial activity against gram negative Providencia rettgeri M-1771.; type: functional
Streptococcus pyogenes = assay: In vitro antibacterial activity against gram positive Streptococcus pyogenes C-203.; type: functional
Pseudomonas aeruginosa = assay: In vitro antibacterial activity against gram negative Pseudomonas aeruginosa UI-18.; type: functional
Escherichia coli [4] = assay: In vivo potency against acute systemic infection in mouse caused by Escherichia coli Vogel on oral administration by gavage.; type: functional; conditions: read-out: PD50
Method in brief: (§2)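 Acute systemic mouse infection. A single oral dose was given by gavage at the time of challenge. Potency is reported as the median protective dose (PD50, mg/kg), determined by earlier published methods.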

[5] = Solubility (at pH 4); type: physicochemical; conditions: buffer, read-out: S
Method in brief: (§3)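 Solubility was measured either from HPLC peak areas at equilibrium or by a conventional weight-per-volume method. All solutions were held for 24 h before measurement.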

[6] = Solubility (in 0.1 N HCl); type: physicochemical; conditions: read-out: S; method in brief: as §3
Escherichia coli [7] = assay: In vitro antibacterial activity against gram negative Escherichia coli Vogel.; type: functional
Streptococcus pneumoniae [8] = assay: In vitro antibacterial activity against gram positive Streptococcus pneumoniae SV-1.; type: functional
Klebsiella pneumoniae [9] = assay: In vitro antibacterial activity against gram negative Klebsiella pneumoniae. MGH-2; type: functional
Streptococcus pneumoniae [10] = assay: In vivo potency against acute systemic infection in mouse caused by Streptococcus pneumoniae SV-1 on subcutaneous injection.; type: functional; conditions: sc, read-out: PD50; method in brief: as §1
Enterococcus faecalis = assay: In vitro antibacterial activity against gram positive Enterococcus faecalis MGH-2.; type: functional
Enterobacter cloacae = assay: In vitro antibacterial activity against gram negative Enterobacter cloacae MA 2646.; type: functional
Staphylococcus aureus [11] = assay: In vitro antibacterial activity against gram positive Staphylococcus aureus H-228.; type: functional
Streptococcus pneumoniae [12] = assay: In vivo potency against acute systemic infection in mouse caused by Streptococcus pneumoniae SV-1 on oral administration by gavage.; type: functional; conditions: read-out: PD50; method in brief: as §2
[13] = Aqueous solubility; type: physicochemical; conditions: read-out: S; method in brief: as §3
[14] = Solubility (at pH 7.4); type: physicochemical; conditions: buffer, read-out: S; method in brief: as §3
Mus musculus [15] = assay: In vivo potency against acute systemic infection in mouse caused by Streptococcus pyogenes C-203 on oral administration by gavage; type: functional; conditions: read-out: PD50; method in brief: as §2
Mus musculus [16] = assay: In vivo potency against acute systemic infection in mouse caused by Streptococcus pyogenes C-203 on subcutaneous injection; type: functional; conditions: sc, read-out: PD50; method in brief: as §1
Klebsiella pneumoniae [17] = assay: In vitro antibacterial activity against gram negative Klebsiella pneumoniae MGH-2.; type: functional
Mus musculus [18] = assay: In vivo potency against acute systemic infection in mouse caused by Pseudomonas aeruginosa. UI-18. on subcutaneous injection.; type: functional; conditions: sc, read-out: PD50; method in brief: as §1
Mus musculus [19] = assay: In vivo potency against acute systemic infection in mouse caused by Pseudomonas aeruginosa UI-18 on oral administration by gavage.; type: functional; conditions: read-out: PD50; method in brief: as §2

| Structure (SMILES) | ED50 (Escherichia coli [1]) | MIC (Staphylococcus aureus [2]) | Cleavage [3] | MIC (Providencia rettgeri) | MIC (Streptococcus pyogenes) | MIC (Pseudomonas aeruginosa) | ED50 (Escherichia coli [4]) | solubility [5] | solubility [6] | MIC (Escherichia coli [7]) | MIC (Streptococcus pneumoniae [8]) | MIC (Klebsiella pneumoniae [9]) | ED50 (Streptococcus pneumoniae [10]) | MIC (Enterococcus faecalis) | MIC (Enterobacter cloacae) | MIC (Staphylococcus aureus [11]) | ED50 (Streptococcus pneumoniae [12]) | solubility ([13]; water (aqueous)) | ED50 (Mus musculus [15]) | ED50 (Mus musculus [16]) | also measured |
| --- | --- | --- | --- | --- | --- | --- | --- | --- | --- | --- | --- | --- | --- | --- | --- | --- | --- | --- | --- | --- | --- |
| C[C@@H](N)C(=O)NC1CCN(c2nc3c(cc2F)c(=O)c(C(=O)O)cn3C2CC2)C1.Cl.O (stereo partly drawn) | 5.1 mg/kg | 0.05 µg/mL | 2.5 µg/mL | 1.6 µg/mL | 0.013 µg/mL | 1.6 µg/mL | 22.5 mg/kg | 262000 µg/mL | 189000 µg/mL | 0.8 µg/mL | 0.25 µg/mL | 0.8 µg/mL | 3 mg/kg | 0.2 µg/mL | 0.8 µg/mL | 0.4 µg/mL | > 100 mg/kg | > 250000 µg/mL |  |  | solubility ([13]; pH 7.4 phosphate buffer): 60 µg/mL |
| N[C@@H]1CCN(c2nc3c(cc2F)c(=O)c(C(=O)O)cn3C2CC2)C1 | 0.4 mg/kg | 0.05 µg/mL (≈ 0.15 µM) | 0.5 µg/mL | 0.05 µg/mL (≈ 0.15 µM) | 0.2 µg/mL (≈ 0.602 µM) | 0.4 µg/mL (≈ 1.2 µM) | 0.5 mg/kg |  |  | 0.013 µg/mL (≈ 0.0391 µM) | 0.1 µg/mL (≈ 0.301 µM) | 0.025 µg/mL (≈ 0.0752 µM) | 34 mg/kg | 0.2 µg/mL (≈ 0.602 µM) | 0.025 µg/mL (≈ 0.0752 µM) | 0.2 µg/mL (≈ 0.602 µM) | 45 mg/kg |  |  |  |  |
| Nc1c(F)c(N2CCC(N)C2)c(F)c2c1c(=O)c(C(=O)O)cn2C1CC1 (stereo not drawn) | 0.4 mg/kg | 0.006 µg/mL (≈ 0.0165 µM) | 0.25 µg/mL | 0.025 µg/mL (≈ 0.0686 µM) | 0.025 µg/mL (≈ 0.0686 µM) | 0.05 µg/mL (≈ 0.137 µM) | 2 mg/kg | 3200 µg/mL (≈ 8780 µM) | 100 µg/mL (≈ 274 µM) | 0.006 µg/mL (≈ 0.0165 µM) | 0.006 µg/mL (≈ 0.0165 µM) |  | 9 mg/kg | 0.025 µg/mL (≈ 0.0686 µM) | 0.006 µg/mL (≈ 0.0165 µM) | 0.013 µg/mL (≈ 0.0357 µM) | 20 mg/kg | 2400 µg/mL (≈ 6590 µM) | 24 mg/kg | 6 mg/kg | solubility [14]: 80 µg/mL (≈ 220 µM); MIC (Klebsiella pneumoniae [17]): 0.006 µg/mL (≈ 0.0165 µM); ED50 (Mus musculus [18]): 4 mg/kg; ED50 (Mus musculus [19]): 16 mg/kg |
| C[C@H](N)C(=O)NC1CCN(c2nc3c(cc2F)c(=O)c(C(=O)O)cn3C2CC2)C1.Cl.O (stereo partly drawn) | 0.6 mg/kg | 0.8 µg/mL | 0.75 µg/mL | 1.6 µg/mL | 0.4 µg/mL | 3.1 µg/mL | 1 mg/kg | > 350000 µg/mL | > 350000 µg/mL | 0.4 µg/mL | 0.8 µg/mL | 0.8 µg/mL | 10 mg/kg | 1.6 µg/mL | 0.2 µg/mL | 3.1 µg/mL | 28 mg/kg | > 300000 µg/mL | 15 mg/kg | 7 mg/kg | ED50 (Mus musculus [18]): 5 mg/kg; ED50 (Mus musculus [19]): 7 mg/kg; solubility ([13]; pH 7.4 phosphate buffer): 80 µg/mL |
| N[C@H]1CCN(c2nc3c(cc2F)c(=O)c(C(=O)O)cn3C2CC2)C1 | 0.4 mg/kg | 0.013 µg/mL (≈ 0.0391 µM) | 0.25 µg/mL | 0.025 µg/mL (≈ 0.0752 µM) | 0.05 µg/mL (≈ 0.15 µM) | 0.1 µg/mL (≈ 0.301 µM) | 0.8 mg/kg |  |  | 0.006 µg/mL (≈ 0.0181 µM) | 0.05 µg/mL (≈ 0.15 µM) | 0.013 µg/mL (≈ 0.0391 µM) | 14 mg/kg | 0.1 µg/mL (≈ 0.301 µM) | 0.013 µg/mL (≈ 0.0391 µM) | 0.05 µg/mL (≈ 0.15 µM) | 19 mg/kg |  | 19 mg/kg | 9 mg/kg | ED50 (Mus musculus [18]): 2 mg/kg; ED50 (Mus musculus [19]): 4 mg/kg |
| Cl.NCC(=O)NC1CCN(c2c(F)c(N)c3c(=O)c(C(=O)O)cn(C4CC4)c3c2F)C1.O (stereo not drawn) | 0.4 mg/kg | 0.1 µg/mL | 5 µg/mL | 0.4 µg/mL | 0.2 µg/mL | 1.6 µg/mL | 1 mg/kg | 69000 µg/mL | 3500 µg/mL | 0.2 µg/mL | 0.4 µg/mL |  | 16 mg/kg | 0.4 µg/mL | 0.2 µg/mL | 0.4 µg/mL | 29 mg/kg | 17000 µg/mL | 36 mg/kg | 8.1 mg/kg | solubility [14]: 70 µg/mL; MIC (Klebsiella pneumoniae [17]): 0.4 µg/mL |
| C[C@H](N)C(=O)N[C@H]1CCN(c2nc3c(cc2F)c(=O)c(C(=O)O)cn3C2CC2)C1.Cl.O | 0.4 mg/kg | 0.8 µg/mL | 5 µg/mL | 3.1 µg/mL | 0.8 µg/mL | 3.1 µg/mL | 1.3 mg/kg | > 350000 µg/mL | > 350000 µg/mL | 0.8 µg/mL | 0.8 µg/mL | 1.6 µg/mL | 12 mg/kg | 1.6 µg/mL | 0.8 µg/mL | 3.1 µg/mL | 25 mg/kg | > 350000 µg/mL | 22 mg/kg | 10 mg/kg | ED50 (Mus musculus [18]): 2 mg/kg; ED50 (Mus musculus [19]): 3 mg/kg; solubility ([13]; pH 7.4 phosphate buffer): 20 µg/mL |
